Experimental data published in ChEMBL document CHEMBL1125060, “Synthesis and biological evaluation of carbocyclic analogues of lyxofuranosides of 2-amino-6-substituted-purines and 2-amino-6-substituted-8-azapurines” (1990).
In brackets after ≈: the same amount, converted by molar mass.

Legend:
MDCK [1] = assay: In vitro antiviral activity against influenza virus (type A0/PR/8/34) in Madin-Darby canine kidney (MDCK) host cell cultures; assay type: functional, Canis lupus familiaris
P388 [2] = assay: In vitro inhibition against P-388 mouse leukemia cells using growth inhibition assay at the concentration of 100 ug/mL; assay type: functional
Outline: (§1)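 P-388 mouse leukemia cells in culture, by the National Cancer Institute protocol. Tested at 6.25-100 μg/mL and reported as percent growth inhibition. Carbocyclic adenosine is the positive control.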

P388 [3] = assay: In vitro inhibition against P-388 mouse leukemia cells using growth inhibition assay at the concentration of 12.5 ug/mL; assay type: functional; outline: as §1
P388 [4] = assay: In vitro inhibition against P-388 mouse leukemia cells using growth inhibition assay at the concentration of 25 ug/mL; assay type: functional; outline: as §1
P388 [5] = assay: In vitro inhibition against P-388 mouse leukemia cells using growth inhibition assay at the concentration of 50 ug/mL; assay type: functional; outline: as §1
P388 [6] = assay: In vitro inhibition against P-388 mouse leukemia cells using growth inhibition assay at the concentration of 6.25 ug/mL; assay type: functional; outline: as §1
Vero [7] = assay: (§2) In vitro antiviral activity against herpes simplex virus type 1 (E-377 strain) in Vero host cell cultures; assay type: functional, Chlorocebus sabaeus
Outline: (§3)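 CPE inhibition assay with HSV-1 strain E-377 replicating in Vero cells. ID50 is the minimum concentration (μg/mL) inhibiting CPE by 50%, from regression with semilog curve fitting. MTC is the minimum concentration (μg/mL) giving any cytotoxicity. TI is MTC divided by ID50.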

Vero [8] = assay: Minimum concentration (ug/mL) for in vitro antiviral activity against herpes simplex virus type 1 (E-377 strain) in Vero host cell cultures; assay type: functional, Chlorocebus sabaeus; outline: as §3
MRC5 [9] = assay: Cytotoxicity against MRC5 (human diploid embryonic lung cells) cell monolayer cultures at the concentration of 320 uM; Slightly toxic; assay type: functional, cell-based
MRC5 [10] = assay: Cytotoxicity against MRC5 (human diploid embryonic lung cells)cell monolayer cultures at the concentration of 1000 uM; Slightly toxic; assay type: functional, cell-based
MRC5 [11] = assay: Cytotoxicity against MRC5 (human diploid embryonic lung cells)cell monolayer cultures at the concentration of 100 uM; assay type: functional
MRC5 [12] = assay: Cytotoxicity against MRC5 (human diploid embryonic lung cells)cell monolayer cultures at the concentration of 32 uM; assay type: functional
MRC5 [13] = assay: Effect of compound on yields of human cytomegalovirus (HCMV) in MRC5 (human diploid embryonic lung cells)cell monolayer cultures at the concentration of 100 uM; assay type: functional
Outline: (§4)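 Virus yield reduction assay with HCMV strain Ad169, passaged, titrated and assayed in MRC5 human diploid embryonic lung cells. Virus yields are read as PFU. Includes a virus control and a DHPG positive control.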

MRC5 [14] = assay: Effect of compound on yields of human cytomegalovirus (HCMV) in MRC5 (human diploid embryonic lung cells)cell monolayer cultures at the concentration of 3.2 uM; assay type: functional; outline: as §4
MRC5 [15] = assay: Effect of compound on yields of human cytomegalovirus (HCMV) in MRC5 (human diploid embryonic lung cells)cell monolayer cultures at the concentration of 320 uM; assay type: functional; outline: as §4
MRC5 [16] = assay: Effect of compound on yields of human cytomegalovirus (HCMV) in MRC5 (human diploid embryonic lung cells)cell monolayer cultures at the concentration of 32 uM; assay type: functional; outline: as §4
MRC5 [17] = assay: Effect of compound treatment on yields of human cytomegalovirus (HCMV) in MRC5 (human diploid embryonic lung cells)cell monolayer cultures at the concentration of 1000 uM; assay type: functional; outline: as §4
MRC5 [18] = assay: Cytotoxicity against MRC5 (human diploid embryonic lung cells)cell monolayer cultures by using MTT [3-(4,5-Dimethylthiazol-2-yl)-2,5-diphenyltetrazolium bromide]assay at the concentration of 32 uM; assay type: functional
Outline: (§5)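 MRC5 human diploid embryonic lung cell monolayers. Cytotoxicity is quantified by host-cell mitochondrial reduction of MTT to MTT formazan. It was run alongside the HCMV yield reduction assay.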

MRC5 [19] = assay: Cytotoxicity against MRC5 (human diploid embryonic lung cells)cell monolayer cultures by using MTT [3-(4,5-Dimethylthiazol-2-yl)-2,5-diphenyltetrazolium bromide]assay at the concentration of 100 uM; assay type: functional; outline: as §5
MRC5 [20] = assay: Cytotoxicity against MRC5 (human diploid embryonic lung cells) cell monolayer cultures by using MTT [3-(4,5-Dimethylthiazol-2-yl)-2,5-diphenyltetrazolium bromide]assay at the concentration of 1000 uM; assay type: functional; outline: as §5
MRC5 [21] = assay: Cytotoxicity against MRC5 (human diploid embryonic lung cells) cell monolayer cultures by using MTT [3-(4,5-Dimethylthiazol-2-yl)-2,5-diphenyltetrazolium bromide]assay at the concentration of 320 uM; assay type: functional; outline: as §5
MRC5 [22] = assay: Effect of compound on yields of human cytomegalovirus (HCMV) in MRC5 (human diploid embryonic lung cells)cell monolayer cultures at the concentration of 0 uM; assay type: functional; outline: as §4
Vero [23] = assay: as §2; assay type: functional; details: Chlorocebus sabaeus, read-out: ID50 (the source's name); outline: as §3
Vero [24] = assay: as §2; assay type: functional, Chlorocebus sabaeus; remark: listed apart in the source
Outline: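 CPE-inhibition assay: HSV-1 strain E-377 replicating in African green monkey kidney (Vero) cells. ID50 is the minimum drug concentration (μg/mL) giving 50% CPE inhibition, taken from semilog regression curve fitting. Cytotoxicity was scored as the minimum concentration (μg/mL) showing any toxicity (MTC). TI = MTC/ID50.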

MRC5 [25] = assay: Effect of compound on yields of human cytomegalovirus (HCMV) in MRC5 (human diploid embryonic lung cells)cell monolayer cultures at the concentration of 10 uM; assay type: functional; outline: as §4
MDCK [26] = assay: Minimum concentration (ug/mL) for in vitro antiviral activity against influenza virus (type A0/PR/8/34) in Madin-Darby canine kidney (MDCK) host cell cultures; assay type: functional, Canis lupus familiaris
Outline: (§6)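 MDCK host cell cultures infected with influenza A0/PR/8/34, scored for inhibition of virus-induced cytopathogenic effect (CPE). ID50 is the minimum drug concentration (μg/mL) that cut CPE by 50%, from semilog regression curve fitting. MTC is the minimum concentration (μg/mL) at which any cytotoxicity was seen. Therapeutic index is MTC divided by ID50.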

Vero [27] = assay: In vitro antiviral activity against herpes simplex virus type 1 (E-377 strain) in Vero host cell cultures (MTC/ID50); assay type: functional, Chlorocebus sabaeus; outline: as §3
Vero [28] = assay: In vitro minimum drug concentration that inhibited herpes simplex virus type 1 (E-377 strain)-induced cytopathogenic effects by 50% in vero cell cultures; assay type: functional; details: Chlorocebus sabaeus, read-out: ID50 (the source's name); outline: as §3
MDCK [29] = assay: In vitro minimum drug concentration that inhibited the influenza virus-induced cytopathogenic effects by 50% in Madin-Darby canine kidney (MDCK) host cell cultures; assay type: functional; details: Canis lupus familiaris, read-out: ID50 (the source's name); outline: as §6
MDCK [30] = assay: In vitro antiviral activity against influenza virus (type A0/PR/8/34) in Madin-Darby canine kidney (MDCK) host cell cultures (MTC/ID50); assay type: functional, Canis lupus familiaris; outline: as §6
Vero [31] = assay: In vitro minimum drug concentration that inhibited herpes simplex virus type 1 (E-377 strain) virus-induced cytopathogenic effects by 50% in vero cells; assay type: functional; details: Chlorocebus sabaeus, read-out: ID50 (the source's name); outline: as §3
MRC5 [32] = assay: Effect of compound treatment on yields of human cytomegalovirus (HCMV) in MRC5 (human diploid embryonic lung cells) monolayer cultures at the concentration of 32 uM; assay type: functional; outline: as §4

## Nc1nc(N)c2nnn(C3CC(CO)C(O)C3O)c2n1 (centres undefined)
MDCK [1]
  Virus rating: 0
P388 [2]
  inhibition at 100 µg/mL: 58.4%
P388 [3]
  inhibition at 12.5 µg/mL: 0%
P388 [4]
  inhibition at 25 µg/mL: 12.2%
P388 [5]
  inhibition at 50 µg/mL: 31.5%
P388 [6]
  inhibition at 6.25 µg/mL: 0%
Vero [7]
  Virus rating: 0
Vero [8]
  MTC: >294.8 µg/mL

## Nc1nc(O)c2ncn(C3CC(CO)C(O)C3O)c2n1 (centres undefined)
MDCK [1]
  Virus rating: 0
MRC5 [9]
  Gross morphology: Toxic
MRC5 [10]
  Gross morphology: Toxic
MRC5 [11]
  Gross morphology: 0
MRC5 [12]
  Gross morphology: 0
MRC5 [13]
  HCMV yield: 3.7 log10 pfu/mL
  HCMV yield reduction: 1.7 log10 pfu/mL
MRC5 [14]
  HCMV yield: 4.9 log10 pfu/mL
  HCMV yield reduction: 0.5 log10 pfu/mL
MRC5 [15]
  HCMV yield: 2.5 log10 pfu/mL
  HCMV yield reduction: 2.9 log10 pfu/mL
MRC5 [16]
  HCMV yield: 4.2 log10 pfu/mL
  HCMV yield reduction: 1.2 log10 pfu/mL
MRC5 [17]
  HCMV yield: < 0.6 log10 pfu/mL
  HCMV yield reduction: > 4.8 log10 pfu/mL
MRC5 [18]
  Control: 103%
MRC5 [19]
  Control: 97%
MRC5 [20]
  Control: 88%
MRC5 [21]
  Control: 93%
MRC5 [22]
  HCMV yield: 5.4 log10 pfu/mL
P388 [2]
  inhibition at 100 µg/mL: 71.6%
P388 [3]
  inhibition at 12.5 µg/mL: 9.1%
P388 [4]
  inhibition at 25 µg/mL: 42.1%
P388 [5]
  inhibition at 50 µg/mL: 58.4%
P388 [6]
  inhibition at 6.25 µg/mL: 0%
Vero [7]
  Virus rating: 2.1
Vero [23]
  IC50: 83.4 µg/mL (≈ 297 µM)
Vero [8]
  MTC: >299.3 µg/mL
Vero [24]
  TI: >3.6
MRC5 [25]
  HCMV yield: 4.8 log10 pfu/mL
  HCMV yield reduction: 0.6 log10 pfu/mL

## Nc1nc(Cl)c2nnn(C3CC(CO)C(O)C3O)c2n1 (centres undefined)
MDCK [26]
  MTC: >256.3 µg/mL
MDCK [1]
  Virus rating: 0.3
P388 [2]
  inhibition at 100 µg/mL: 99.1%
P388 [3]
  inhibition at 12.5 µg/mL: 0%
P388 [4]
  inhibition at 25 µg/mL: 14.2%
P388 [5]
  inhibition at 50 µg/mL: 40.1%
P388 [6]
  inhibition at 6.25 µg/mL: 0%
Vero [7]
  Virus rating: 0
Vero [8]
  MTC: 300.7 µg/mL

## Nc1nc(N)c2ncn(C3CC(CO)C(O)C3O)c2n1 (centres undefined)
MDCK [1]
  Virus rating: 0
P388 [2]
  inhibition at 100 µg/mL: 42.3%
P388 [3]
  inhibition at 12.5 µg/mL: 0%
P388 [4]
  inhibition at 25 µg/mL: 0%
P388 [5]
  inhibition at 50 µg/mL: 11.3%
P388 [6]
  inhibition at 6.25 µg/mL: 0%
Vero [27]
  Therapeutic index: 1.4
Vero [7]
  Virus rating: 0.6 VR
Vero [8]
  MTC: 280.3 µg/mL
Vero [28]
  IC50: 195 µg/mL (≈ 696 µM)

## Nc1nc(Cl)c2ncn(C3CC(CO)C(O)C3O)c2n1 (centres undefined)
MDCK [1]
  Virus rating: 0
P388 [2]
  inhibition at 100 µg/mL: 2.8%
P388 [3]
  inhibition at 12.5 µg/mL: 0%
P388 [4]
  inhibition at 25 µg/mL: 0%
P388 [5]
  inhibition at 50 µg/mL: 0%
P388 [6]
  inhibition at 6.25 µg/mL: 0%
Vero [7]
  Virus rating: 0
Vero [8]
  MTC: 299.7 µg/mL

## NC(=O)c1ncn([C@@H]2O[C@H](CO)[C@@H](O)[C@H]2O)n1 [RIBAVIRIN]
MDCK [29]
  IC50: 3.1 µg/mL (≈ 12.7 µM)
MDCK [26]
  MTC: 32 µg/mL
MDCK [30]
  Therapeutic index: 10.3
MDCK [1]
  Virus rating: 3.4

## Nc1ncnc2c1ncn2[C@@H]1C[C@H](CO)[C@@H](O)[C@H]1O [ARISTEROMYCIN]
P388 [2]
  inhibition at 100 µg/mL: 100%
P388 [3]
  inhibition at 12.5 µg/mL: 100%
P388 [4]
  inhibition at 25 µg/mL: 100%
P388 [5]
  inhibition at 50 µg/mL: 100%
P388 [6]
  inhibition at 6.25 µg/mL: 100%

## Nc1nc2c(ncn2COCCO)c(=O)[nH]1 [ACYCLOVIR]
Vero [27]
  Therapeutic index: >240.3
Vero [7]
  Virus rating: 6.2
Vero [31]
  IC50: 0.9 µg/mL (≈ 4 µM)
Vero [8]
  MTC: >255.2 µg/mL

## Nc1nc2c(ncn2COC(CO)CO)c(=O)[nH]1 [GANCICLOVIR]
MRC5 [32]
  HCMV yield: 2.4 log10 pfu/mL
  HCMV yield reduction: 3 log10 pfu/mL

## Nc1ncnc2c1ncn2[C@@H]1O[C@H](CO)[C@@H](O)[C@@H]1O [VIDARABINE]
Vero [27]
  Therapeutic index: 5.6
Vero [7]
  Virus rating: 2.4
Vero [23]
  IC50: 4.8 µg/mL (≈ 18 µM)
Vero [8]
  MTC: 26.8 µg/mL

## Nc1nc(O)c2nnn(C3CC(CO)C(O)C3O)c2n1 (centres undefined)
MDCK [26]
  MTC: 95 µg/mL
MDCK [1]
  Virus rating: 0.2
P388 [2]
  inhibition at 100 µg/mL: 63.9%
P388 [3]
  inhibition at 12.5 µg/mL: 0%
P388 [4]
  inhibition at 25 µg/mL: 5%
P388 [5]
  inhibition at 50 µg/mL: 27.4%
P388 [6]
  inhibition at 6.25 µg/mL: 0%
Vero [7]
  Virus rating: 0
Vero [8]
  MTC: 300.3 µg/mL
